Assay results from ChEMBL document CHEMBL1148782, “Inhibitors of tumor progression loci-2 (Tpl2) kinase and tumor necrosis factor alpha (TNF-alpha) production: selectivity and in vivo antiinflammatory activity of novel 8-substituted-4-anilino-6-aminoquinoline-3-carbonitriles” (J Med Chem, 2007).
≈ marks a conversion by molar mass, not a printed value. Blank lines part the entries; values can stand above or below the compound they belong to.

Columns and labels:
Blood = experiment: Inhibition of LPS-stimulated TNFalpha production in human blood; assay type: functional
Monocyte = experiment: Inhibition of LPS-stimulated TNFalpha production in monocytes; assay type: functional, Homo sapiens
[1] = biological target: Mitogen-activated protein kinase kinase kinase 8 (Homo sapiens, UniProt P41279); experiment: Inhibition of Tpl2 by ELISA
Mitogen-activated protein kinase kinase kinase 8, sequence (P41279 whole entry): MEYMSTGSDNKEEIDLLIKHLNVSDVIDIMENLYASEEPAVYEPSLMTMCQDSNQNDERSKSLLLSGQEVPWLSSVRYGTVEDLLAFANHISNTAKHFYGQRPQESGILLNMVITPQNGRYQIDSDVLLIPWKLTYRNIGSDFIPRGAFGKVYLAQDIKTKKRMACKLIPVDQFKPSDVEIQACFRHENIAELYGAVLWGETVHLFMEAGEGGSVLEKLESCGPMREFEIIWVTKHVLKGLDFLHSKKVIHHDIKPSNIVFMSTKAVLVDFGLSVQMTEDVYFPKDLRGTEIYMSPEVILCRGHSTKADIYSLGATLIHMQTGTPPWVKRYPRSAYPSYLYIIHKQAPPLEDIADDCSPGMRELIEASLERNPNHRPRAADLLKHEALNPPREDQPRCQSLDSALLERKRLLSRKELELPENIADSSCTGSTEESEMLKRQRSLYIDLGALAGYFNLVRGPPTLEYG

physchem = conditions: buffer, pH 7.4
[2] = Volume of distribution at steady state in Sprague-Dawley rat at 5 mg/kg, iv; assay type: ADME, organism-based; parameters: dose 5 mg/kg, route intravenous; conditions: in vivo, read-out: Vss
Summary of the method: (§1)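 Female Sprague-Dawley rats were dosed by the iv or oral route. Parameters are reported as means of individual-animal pharmacokinetic values.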

[3] = Half life in Sprague-Dawley rat at 5 mg/kg, iv; assay type: ADME, organism-based; parameters: dose 5 mg/kg, route intravenous; conditions: in vivo; summary of the method: as §1
Rattus norvegicus [4] = experiment: AUC (0 to infinity) in Sprague-Dawley rat at 25 mg/kg, po; assay type: ADME, organism-based, Plasma; parameters: dose 25 mg/kg, route oral; conditions: in vivo; summary of the method: as §1
[5] = biological target: Protein kinase C alpha type (Homo sapiens, UniProt P17252); experiment: Inhibition of PKCalpha
[6] = biological target: cAMP-dependent protein kinase (PKA) (Homo sapiens, UniProt P22694+P17612+P22612); experiment: Inhibition of PKA; assay type: protein assay
[7] = biological target: Ribosomal protein S6 kinase beta-1 (Homo sapiens, UniProt P23443); experiment: Inhibition of S6K
Ribosomal protein S6 kinase beta-1, sequence (P23443 whole entry): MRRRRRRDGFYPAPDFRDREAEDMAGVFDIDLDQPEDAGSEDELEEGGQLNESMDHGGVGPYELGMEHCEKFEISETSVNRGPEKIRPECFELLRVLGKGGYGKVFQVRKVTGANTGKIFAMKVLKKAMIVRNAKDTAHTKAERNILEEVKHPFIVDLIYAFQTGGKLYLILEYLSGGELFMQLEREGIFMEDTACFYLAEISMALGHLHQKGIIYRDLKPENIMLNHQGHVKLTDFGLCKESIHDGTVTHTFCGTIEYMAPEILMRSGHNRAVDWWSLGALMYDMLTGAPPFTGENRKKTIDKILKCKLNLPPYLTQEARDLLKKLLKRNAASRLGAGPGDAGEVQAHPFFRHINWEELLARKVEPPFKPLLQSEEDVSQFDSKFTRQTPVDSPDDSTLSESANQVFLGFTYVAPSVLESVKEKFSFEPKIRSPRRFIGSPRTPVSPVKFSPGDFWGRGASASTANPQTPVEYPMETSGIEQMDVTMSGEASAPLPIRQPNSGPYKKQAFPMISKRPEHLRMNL

[8] = Bioavailability in Sprague-Dawley rat at 25 mg/kg, po; assay type: ADME, organism-based; conditions: in vivo; summary of the method: as §1
[9] = Plasma clearance in Sprague-Dawley rat at 5 mg/kg, iv; assay type: ADME, organism-based; parameters: dose 5 mg/kg, route intravenous; summary of the method: as §1
[10] = Half life in Sprague-Dawley rat at 25 mg/kg, po; assay type: ADME, organism-based; parameters: dose 25 mg/kg, route oral; conditions: in vivo; summary of the method: as §1
[11] = Permeability at pH 7.4 by PAMPA method; assay type: ADME; conditions: read-out: permeability
Summary of the method: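 Passive permeability was measured by high-resolution PAMPA at pH 7.4.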

[12] = biological target: MAP kinase-activated protein kinase 2 (Homo sapiens, UniProt P49137); experiment: Inhibition of MK2
MAP kinase-activated protein kinase 2, sequence (P49137 whole entry): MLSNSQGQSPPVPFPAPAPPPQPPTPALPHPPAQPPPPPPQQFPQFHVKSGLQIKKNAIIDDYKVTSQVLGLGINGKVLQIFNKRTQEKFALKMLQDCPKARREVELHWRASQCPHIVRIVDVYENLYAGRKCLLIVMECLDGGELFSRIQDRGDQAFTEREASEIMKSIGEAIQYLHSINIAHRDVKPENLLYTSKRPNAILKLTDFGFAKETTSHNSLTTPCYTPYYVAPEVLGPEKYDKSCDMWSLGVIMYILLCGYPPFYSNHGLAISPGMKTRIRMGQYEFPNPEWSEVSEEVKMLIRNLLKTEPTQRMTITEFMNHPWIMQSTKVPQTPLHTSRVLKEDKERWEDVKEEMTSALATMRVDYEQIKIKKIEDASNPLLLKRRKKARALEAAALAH

CaM kinase II = CaM kinase II (Homo sapiens, UniProt Q13557+Q13555+Q13554+Q9UQM7)
[13] = biological target: Mitogen-activated protein kinase 14 (Homo sapiens, UniProt Q16539); experiment: Inhibition of p38alpha
Mitogen-activated protein kinase 14, sequence (Q16539 whole entry): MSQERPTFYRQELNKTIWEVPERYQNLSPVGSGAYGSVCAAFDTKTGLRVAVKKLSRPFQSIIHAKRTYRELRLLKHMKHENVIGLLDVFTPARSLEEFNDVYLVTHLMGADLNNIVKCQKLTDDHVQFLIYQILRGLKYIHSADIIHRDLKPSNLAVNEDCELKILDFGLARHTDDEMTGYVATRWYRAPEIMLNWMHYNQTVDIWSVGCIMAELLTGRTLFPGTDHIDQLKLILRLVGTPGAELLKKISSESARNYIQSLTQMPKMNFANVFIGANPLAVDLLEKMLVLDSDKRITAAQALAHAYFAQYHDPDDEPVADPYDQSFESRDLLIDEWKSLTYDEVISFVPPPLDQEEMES

[14] = Metabolic stability in mouse liver microsomes; assay type: ADME, Microsome
Summary of the method: (§2)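 Compound was incubated with liver microsomes from the stated species. Stability is expressed as parent half-life (t1/2, min). Metabolites were also profiled.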

[15] = Metabolic stability in human liver microsomes; assay type: ADME, Microsome; summary of the method: as §2
[16] = biological target: Proto-oncogene tyrosine-protein kinase Src (Homo sapiens, UniProt P12931); experiment: Inhibition of Src
Proto-oncogene tyrosine-protein kinase Src, sequence (P12931 2-536 limits assumed): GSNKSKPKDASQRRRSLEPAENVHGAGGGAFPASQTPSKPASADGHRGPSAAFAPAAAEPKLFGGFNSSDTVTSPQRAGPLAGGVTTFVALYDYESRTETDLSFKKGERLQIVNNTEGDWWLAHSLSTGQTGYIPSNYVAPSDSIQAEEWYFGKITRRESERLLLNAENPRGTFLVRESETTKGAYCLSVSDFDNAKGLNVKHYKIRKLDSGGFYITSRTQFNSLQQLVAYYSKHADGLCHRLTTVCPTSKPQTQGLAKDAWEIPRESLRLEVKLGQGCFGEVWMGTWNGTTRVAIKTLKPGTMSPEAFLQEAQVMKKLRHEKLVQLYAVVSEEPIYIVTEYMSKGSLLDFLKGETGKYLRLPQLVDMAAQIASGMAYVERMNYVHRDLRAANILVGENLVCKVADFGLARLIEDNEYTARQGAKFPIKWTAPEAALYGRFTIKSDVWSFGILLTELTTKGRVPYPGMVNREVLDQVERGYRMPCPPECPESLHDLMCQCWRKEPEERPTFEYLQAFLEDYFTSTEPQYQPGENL

[17] = Metabolic stability in rat liver microsomes; assay type: ADME, Microsome; summary of the method: as §2
[18] = biological target: Epidermal growth factor receptor (Homo sapiens, UniProt P00533)
Epidermal growth factor receptor, sequence (P00533 whole entry): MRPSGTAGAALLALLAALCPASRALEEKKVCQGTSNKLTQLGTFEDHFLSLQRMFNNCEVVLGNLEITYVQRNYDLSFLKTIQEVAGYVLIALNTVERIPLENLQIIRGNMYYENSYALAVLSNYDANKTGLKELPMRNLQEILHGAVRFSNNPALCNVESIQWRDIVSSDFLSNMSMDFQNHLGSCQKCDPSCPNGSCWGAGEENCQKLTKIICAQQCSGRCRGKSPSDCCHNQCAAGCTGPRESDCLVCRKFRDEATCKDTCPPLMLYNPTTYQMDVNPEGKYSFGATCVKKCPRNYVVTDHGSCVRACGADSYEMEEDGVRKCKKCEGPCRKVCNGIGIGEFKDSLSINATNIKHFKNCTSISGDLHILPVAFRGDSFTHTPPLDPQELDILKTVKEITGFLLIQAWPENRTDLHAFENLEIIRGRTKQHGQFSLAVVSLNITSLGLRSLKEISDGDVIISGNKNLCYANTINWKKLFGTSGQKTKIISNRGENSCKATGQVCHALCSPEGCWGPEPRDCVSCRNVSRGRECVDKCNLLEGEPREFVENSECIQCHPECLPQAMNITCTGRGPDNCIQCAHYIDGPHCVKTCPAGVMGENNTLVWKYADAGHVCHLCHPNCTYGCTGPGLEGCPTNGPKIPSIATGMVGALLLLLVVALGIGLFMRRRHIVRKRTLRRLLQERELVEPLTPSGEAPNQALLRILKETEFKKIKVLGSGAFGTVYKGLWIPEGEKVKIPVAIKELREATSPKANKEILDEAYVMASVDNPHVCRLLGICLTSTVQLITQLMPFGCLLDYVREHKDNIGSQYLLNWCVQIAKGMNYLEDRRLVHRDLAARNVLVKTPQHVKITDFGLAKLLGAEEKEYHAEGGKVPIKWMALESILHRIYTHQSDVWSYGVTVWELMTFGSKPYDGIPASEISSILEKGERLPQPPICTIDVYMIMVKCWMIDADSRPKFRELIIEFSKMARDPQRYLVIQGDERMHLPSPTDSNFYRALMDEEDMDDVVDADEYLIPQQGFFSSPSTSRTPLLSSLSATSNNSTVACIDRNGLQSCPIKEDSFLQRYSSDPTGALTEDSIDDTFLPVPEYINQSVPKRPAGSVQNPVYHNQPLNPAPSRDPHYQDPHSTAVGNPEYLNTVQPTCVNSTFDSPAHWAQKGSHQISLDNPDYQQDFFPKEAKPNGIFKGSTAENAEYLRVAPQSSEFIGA

Rattus norvegicus [19] = experiment: Inhibition of TNFalpha production in Sprague-Dawley rat at 10 mg/kg, po administered 1 hr prior to LPS challenge after 1.5 hrs; assay type: functional
[20] = Plasma concentration in LPS challenged Sprague-Dawley rat at 50 mg/kg, po after 150 mins; assay type: ADME, organism-based; parameters: dose 50 mg/kg, route oral
[21] = biological target: Protein kinase C theta type (Homo sapiens, UniProt Q04759); experiment: Inhibition of PKCtheta
Protein kinase C theta type, sequence (Q04759 whole entry): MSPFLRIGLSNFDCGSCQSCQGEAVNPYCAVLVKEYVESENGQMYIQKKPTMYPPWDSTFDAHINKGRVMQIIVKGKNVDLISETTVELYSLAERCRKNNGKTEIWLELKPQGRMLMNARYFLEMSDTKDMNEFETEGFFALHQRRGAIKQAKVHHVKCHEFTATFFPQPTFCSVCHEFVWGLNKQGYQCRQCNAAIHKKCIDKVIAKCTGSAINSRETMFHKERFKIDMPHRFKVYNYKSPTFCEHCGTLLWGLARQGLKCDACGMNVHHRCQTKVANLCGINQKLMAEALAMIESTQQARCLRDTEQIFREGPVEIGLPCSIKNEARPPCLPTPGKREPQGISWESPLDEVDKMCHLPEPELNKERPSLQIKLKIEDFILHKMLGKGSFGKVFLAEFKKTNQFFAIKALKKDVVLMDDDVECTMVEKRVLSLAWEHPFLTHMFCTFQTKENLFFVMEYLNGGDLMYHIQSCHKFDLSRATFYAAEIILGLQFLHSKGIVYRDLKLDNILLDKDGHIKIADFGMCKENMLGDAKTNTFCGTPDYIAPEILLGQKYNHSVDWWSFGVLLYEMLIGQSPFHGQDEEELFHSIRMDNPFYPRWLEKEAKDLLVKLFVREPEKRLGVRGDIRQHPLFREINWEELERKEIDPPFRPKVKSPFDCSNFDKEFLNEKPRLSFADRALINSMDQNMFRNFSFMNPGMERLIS

Cytochrome P450 3A4 = Cytochrome P450 3A4 (Homo sapiens, UniProt P08684)
[22] = biological target: Tyrosine-protein kinase Lck (Homo sapiens, UniProt P06239); experiment: Inhibition of LCK
[23] = biological target: Glycogen synthase kinase-3 beta (Homo sapiens, UniProt P49841); experiment: Inhibition of GSKbeta
[24] = biological target: Tyrosine-protein kinase BTK (Homo sapiens, UniProt Q06187); experiment: Inhibition of BTK
Rattus norvegicus [25] = experiment: Inhibition of TNFalpha production in Sprague-Dawley rat at 50 mg/kg, po administered 1 hr prior to LPS challenge after 1.5 hrs; assay type: functional
[26] = Plasma concentration in LPS challenged Sprague-Dawley rat at 50 mg/kg, po after 1 hr; assay type: ADME, organism-based; parameters: dose 50 mg/kg, route oral
[27] = biological target: Mitogen-activated protein kinase 8 (Homo sapiens, UniProt P45983); experiment: Inhibition of Jnk1
[28] = biological target: Tyrosine-protein kinase Lyn (Homo sapiens, UniProt P07948); experiment: Inhibition of LYN
CYP3A4 = CYP3A4 (Homo sapiens, UniProt P08684); experiment: Inhibition of CYP3A4 at 3 uM; assay type: ADME

- IC50 [1]: 0.2 µM
Structure (SMILES): N#Cc1cnc2c(Cl)cc(NCC(=O)O)cc2c1Nc1ccc(F)c(Cl)c1
- Activity (Blood): >20 µM
- Inhibitory concentration (Monocyte): >5000 nM

- IC50 [1]: 0.002 µM
Structure (SMILES): N#Cc1cnc2c(Cl)cc(NCc3nn[nH]n3)cc2c1Nc1ccc(F)c(Cl)c1
- Activity (Blood): >20 µM
- Inhibitory concentration (Monocyte): >5000 nM

- solubility (physchem): 69 µg/mL (≈ 118 µM)
Structure (SMILES): N#Cc1cnc2c(Br)cc(NCc3cn(CCN4CCOCC4)cn3)cc2c1Nc1ccc(F)c(Cl)c1
- Activity (Blood): 8.95 µM
- Inhibitory concentration (Monocyte): 430 nM

- Vd [2]: 2.7 L/kg
- half-life [3]: 3.2 h
- AUC/dose (Rattus norvegicus [4]): < 10 ng·kg·h/mg/mL
- IC50 [5]: > 100 µM
- IC50 [6]: > 100 µM
- solubility (physchem): < 10 µg/mL
- IC50 [7]: > 100 µM
- bioavailability [8]: 2%
- clearance [9]: 29 mL/min/kg
- half-life [10]: 3.9 h
- Papp [11]: < 5 ×10⁻⁶ cm/s
Structure (SMILES): N#Cc1cnc2c(Br)cc(NCc3cn[nH]n3)cc2c1Nc1ccc(F)c(Cl)c1
- Activity (Blood): 3.5 µM
- Inhibitory concentration (Monocyte): 74 nM

- Vd [2]: 2.4 L/kg
- half-life [3]: 4.4 h
- AUC/dose (Rattus norvegicus [4]): 24 ng·kg·h/mg/mL
- IC50 [5]: 23.4 µM
- IC50 [12]: 40.2 µM
- IC50 (CaM kinase II): > 40 µM
- IC50 [6]: 40.1 µM
- IC50 [13]: 11.2 µM
- half-life [14]: 0.383 h
- solubility (physchem): < 10 µg/mL
- half-life [15]: 0.517 h
- IC50 [1]: 0.02 µM
- IC50 [7]: > 100 µM
- bioavailability [8]: 2%
- clearance [9]: 19 mL/min/kg
- half-life [10]: 8.1 h
- Papp [11]: < 5 ×10⁻⁶ cm/s
- IC50 [16]: 19.9 µM
- half-life [17]: 0.583 h
Structure (SMILES): N#Cc1cnc2c(Cl)cc(NCc3cnc[nH]3)cc2c1Nc1ccc(F)c(Cl)c1
- Activity (Blood): 4.9 µM
- Inhibitory concentration (Monocyte): 350 nM

Structure (SMILES): Cn1cncc1CNc1cc(Cl)c2ncc(C#N)c(Nc3ccc(F)c(Cl)c3)c2c1
- Activity (Blood): >20 µM

Structure (SMILES): CC(C)c1[nH]cnc1CNc1cc(Cl)c2ncc(C#N)c(Nc3ccc(F)c(Cl)c3)c2c1
- Activity (Blood): 5.8 µM

Structure (SMILES): COC(=O)c1[nH]cnc1CNc1cc(Br)c2ncc(C#N)c(Nc3ccc(F)c(Cl)c3)c2c1
- Activity (Blood): >20 µM
- Inhibitory concentration (Monocyte): 2000 nM

- IC50 [18]: > 20 µM
- IC50 [1]: 0.16 µM
Structure (SMILES): N#Cc1cnc2c(C(F)(F)F)cc(NCc3c[nH]cn3)cc2c1Nc1ccc(F)c(Cl)c1
- Activity (Blood): >10 µM
- Inhibitory concentration (Monocyte): 600 nM

Structure (SMILES): CC#CCOc1ccc(S(=O)(=O)N2CCSC(C)(C)[C@@H]2C(=O)NO)cc1
- inhibition in vivo at 10 mg/kg (Rattus norvegicus [19]): 85%

- IC50 [18]: 5 µM
Structure (SMILES): C[S+]([O-])c1cc(NCc2c[nH]cn2)cc2c(Nc3ccc(F)c(Cl)c3)c(C#N)cnc12 (stereo not given)
- Activity (Blood): 13.3 µM
- Inhibitory concentration (Monocyte): 2130 nM

- concentration at 2.5 h [20]: 550 nM
- Vd [2]: 14.1 L/kg
- IC50 [21]: > 50 µM
- IC50 (Cytochrome P450 3A4): 15 µM
- half-life [3]: 5 h
- AUC/dose (Rattus norvegicus [4]): 142 ng·kg·h/mg/mL
- IC50 [5]: > 40 µM
- IC50 [12]: 87.1 µM
- IC50 [22]: 4.5 µM
- IC50 [23]: > 10 µM
- IC50 [6]: > 100 µM
- IC50 [24]: > 10 µM
- IC50 [13]: > 40 µM
- solubility (physchem): < 10 µg/mL
- IC50 [7]: 83.1 µM
- bioavailability [8]: 42%
- concentration at 1 h [26]: 1100 nM
- clearance [9]: 50 mL/min/kg
- IC50 [27]: 31 µM
- half-life [10]: 4 h
- IC50 [28]: > 30 µM
- Papp [11]: < 5 ×10⁻⁶ cm/s
- IC50 [16]: > 40 µM
Structure (SMILES): Cn1cnc(CNc2cc(Br)c3ncc(C#N)c(Nc4ccc(F)c(Cl)c4)c3c2)c1
- Activity (Blood): 6.3 µM
- Inhibitory concentration (Monocyte): 670 nM
- inhibition in vivo at 50 mg/kg (Rattus norvegicus [25]): 50%

- IC50 [1]: 0.83 µM
Structure (SMILES): N#Cc1cnc2c(OCC(O)CO)cc(NCc3cnc[nH]3)cc2c1Nc1ccc(F)c(Cl)c1 (stereo not given)

- IC50 [18]: > 5 µM
Structure (SMILES): N#Cc1cnc2c(Cl)cc(NCc3cccnc3)cc2c1Nc1ccc(F)c(Cl)c1
- Activity (Blood): 20 µM
- Inhibitory concentration (Monocyte): >1000 nM

- IC50 [18]: 3.3 µM
- solubility (physchem): 2 µg/mL (≈ 4.24 µM)
- IC50 [1]: 0.01 µM
Structure (SMILES): N#Cc1cnc2c(Br)cc(NCc3c[nH]cn3)cc2c1Nc1ccc(F)c(Cl)c1
- Activity (Blood): >10 µM
- Inhibitory concentration (Monocyte): 370 nM

- IC50 [5]: > 40 µM
- IC50 [12]: > 40 µM
- IC50 [6]: 10.3 µM
- IC50 [13]: > 40 µM
- IC50 [1]: 0.02 µM
- IC50 [7]: > 40 µM
- inhibition at 3 µM (CYP3A4): 96%
- IC50 [16]: 20 µM
Structure (SMILES): N#Cc1cnc2c(F)cc(NCc3c[nH]cn3)cc2c1Nc1ccc(F)c(Cl)c1
- Activity (Blood): >10 µM
- Inhibitory concentration (Monocyte): 510 nM
